Assay results: ChEMBL document CHEMBL1134965, “Discovery and biological characterization of capromorelin analogues with extended half-lives” (Bioorg Med Chem Lett, 2002)

Tests used:
[1] = Plasma clearance was determined in canine following intravenous (iv) administration of drug (1 mg/kg).; assay type: ADME, organism-based, Canis lupus familiaris; conditions: dog
How it was run: (§1)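 Male beagle dogs given 1 mg/kg intravenously. Plasma sampling gave clearance, volume of distribution and elimination half-life, with half-life calculated over 0–8 h.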

[2] = Plasma elimination half-life (08 h) was determined in canine following intravenous (iv) administration (1 mg/kg).; assay type: ADME, organism-based, Canis lupus familiaris; conditions: dog; how it was run: as §1
[3] = Lipophilicity by octanol water distribution coefficient; assay type: physicochemical
[4] = Volume of distribution was determined in canine following intravenous (iv) administration of drug (1 mg/kg).; assay type: ADME, organism-based, Canis lupus familiaris; conditions: dog, in vivo; how it was run: as §1
[5] = Time taken by the compound to achieve maximum plasma concentration at a 1 mg/kg oral dose in female Sprague-Dawley rats; assay type: ADME, organism-based; set-up: dose 1 mg/kg, route oral; conditions: rat
How it was run: (§2)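 Female Sprague–Dawley rats dosed orally at 1 mgA/kg (free base equivalents). Plasma concentration–time profile gave Cmax, Tmax and apparent oral t1/2.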

[6] = Maximum plasma concentration at a 1 mg/kg oral dose in male and female Beagle dogs.; assay type: ADME, organism-based, Canis lupus familiaris; set-up: dose 1 mg/kg, route oral; conditions: both, dog
How it was run: (§3)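 Male and female beagle dogs given a single 1 mgA/kg oral dose (free base equivalents). Plasma profile gave Cmax, Tmax and apparent oral t1/2.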

[7] = (§4) Oral half life was determined; assay type: ADME, organism-based, Canis lupus familiaris; conditions: dog, in vivo; how it was run: as §2
[8] = target: Growth hormone secretagogue receptor type 1 (Homo sapiens, UniProt Q92847); test: In vitro binding affinity against human type 1a growth hormone secretagogue receptor (hGHS-R1a), using [125I]ghrelin as radioligand.
How it was run: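 Competitive displacement of [125I]-ghrelin from membranes of HEK293 cells over-expressing hGHS-R1a. Ki values are the average of duplicate experiments.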

[9] = Plasma clearance was determined in female Sprague-Dawley rats following intravenous (iv) administration of drug (1 mg/kg).; assay type: ADME, organism-based; conditions: rat
How it was run: (§5)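 Female Sprague–Dawley rats given a 1 mgA/kg (free base equivalents) iv dose. Plasma drug levels gave mean Vd, CL and t1/2.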

[10] = (§6) Bioavailability; assay type: ADME, organism-based, Canis lupus familiaris; conditions: dog, in vivo
How it was run: (§7)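 Bioavailability of the free base from a 1 mgA/kg oral dose compared with a 1 mgA/kg iv dose. Measured in female Sprague–Dawley rats and in male and female beagle dogs.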

Rattus norvegicus [11] = test: In vivo effective dose required for 50% stimulation of GH release in anesthetized rat model.; assay type: functional
How it was run: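 Anesthetized Wistar rats given compound iv, with GH release as read-out. ED50 (mg/kg) is the average of triplicate experiments.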

[12] = as §6; assay type: ADME, organism-based; conditions: rat, in vivo; how it was run: as §7
[13] = as §4; assay type: ADME, organism-based; conditions: rat, in vivo; how it was run: as §2
[14] = Maximum plasma concentration at a 1 mg/kg oral dose in female Sprague-Dawley rats; assay type: ADME, organism-based; set-up: dose 1 mg/kg, route oral; conditions: rat; how it was run: as §2
Rattus norvegicus [15] = species: Rattus norvegicus; test: In vitro effective concentration required for 50% stimulation of GH release in rat pituitary cell cultures.; assay type: functional; conditions: Pituitary gland cell
How it was run: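 Rat pituitary cell cultures exposed to compound. Released GH was quantified by rat-specific double-antibody radioimmunoassay. EC50 is the average of triplicate experiments.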

[16] = Volume of distribution was determined in female Sprague-Dawley rats following intravenous (iv) administration of drug (1 mg/kg).; assay type: ADME, organism-based; conditions: rat, in vivo; how it was run: as §5
[17] = Plasma elimination half-life was determined in female Sprague-Dawley rats following intravenous (iv) administration of drug (1 mg/kg).; assay type: ADME, organism-based; conditions: rat; how it was run: as §5
[18] = Time taken by the compound to achieve maximum plasma concentration at a 1 mg/kg oral dose in male and female Beagle dogs.; assay type: ADME, organism-based, Canis lupus familiaris; set-up: dose 1 mg/kg, route oral; conditions: both, dog; how it was run: as §3

Sequence of Growth hormone secretagogue receptor type 1 (Q92847 whole entry): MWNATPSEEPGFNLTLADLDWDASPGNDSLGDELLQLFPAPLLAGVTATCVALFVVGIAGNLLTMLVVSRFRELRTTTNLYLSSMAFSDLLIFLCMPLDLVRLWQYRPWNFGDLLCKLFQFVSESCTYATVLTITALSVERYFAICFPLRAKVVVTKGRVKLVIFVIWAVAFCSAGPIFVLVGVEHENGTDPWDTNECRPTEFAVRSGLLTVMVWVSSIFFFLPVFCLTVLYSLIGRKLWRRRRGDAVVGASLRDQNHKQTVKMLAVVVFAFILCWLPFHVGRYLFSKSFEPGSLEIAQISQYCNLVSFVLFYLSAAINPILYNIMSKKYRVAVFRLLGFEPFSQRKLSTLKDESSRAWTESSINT

Row | SMILES | clearance [1] | half-life [2] | logD [3] | Vd [4] | Tmax [5] | Cmax [6] | half-life [7] | Ki [8] | clearance [9] | bioavailability [10] | ED50 (Rattus norvegicus [11]) | bioavailability [12] | half-life [13] | Cmax [14] | EC50 (Rattus norvegicus [15]) | Vd [16] | half-life [17] | Tmax [18]
1 | CC(C)(N)C(=O)N[C@H](COCc1ccccc1)C(=O)N1CCC2=NN(C(C)(C)C)C(=O)C2(Cc2ccccc2)C1 (stereo not given in full) | 13 mL/min/kg | 2.5 h | 2.9 | 2.2 L/kg | – | – | – | – | – | – | – | – | – | – | – | – | – | –
2 | CC(C)(N)C(=O)N[C@H](COCc1ccc(F)cc1F)C(=O)N1CCC2=NN(CC(F)(F)F)C(=O)[C@]2(Cc2ccccn2)C1 | 5.3 mL/min/kg | 3.7 h | 1.6 | 1.5 L/kg | 0.25 h | 260 ng/mL | 4.2 h | 5 nM | 46 mL/min/kg | 77% | 0.1 mg/kg | 59% | 3.9 h | 88 ng/mL | 3 nM | 4.9 L/kg | 1.9 h | 1.3 h
3 | CN1N=C2CCN(C(=O)[C@@H](COCc3ccc(F)c(F)c3)NC(=O)C(C)(C)N)CC2(Cc2ccccc2)C1=O (stereo not given in full) | 17 mL/min/kg | 2.7 h | 1.7 | 3.5 L/kg | – | – | – | 18 nM | – | – | 0.3 mg/kg | – | – | – | 10 nM | – | – | –
4 | CC(C)(N)C(=O)N[C@H](COCc1ccc(F)c(F)c1)C(=O)N1CCC2=NN(CC(F)(F)F)C(=O)C2(Cc2ccccc2)C1 (stereo not given in full) | 13 mL/min/kg | 4.7 h | 3 | 5.1 L/kg | – | – | – | 0.45 nM | – | – | > 10 mg/kg | – | – | – | 2 nM | – | – | –
5 | CN1N=C2CCN(C(=O)[C@@H](COCc3ccccc3)NC(=O)C(C)(C)N)C[C@@]2(Cc2ccccc2)C1=O [CAPROMORELIN] | 19 mL/min/kg | 1.3 h | 1.7 | 2 L/kg | – | – | – | 7 nM | – | – | 0.05 mg/kg | – | – | – | 3 nM | – | – | –
6 | CC(C)(N)C(=O)N[C@H](COCc1ccc(F)c(F)c1)C(=O)N1CCC2=NN(C(C)(C)C)C(=O)C2(Cc2ccccc2)C1 (stereo not given in full) | 19 mL/min/kg | 3.9 h | 2.9 | 5.9 L/kg | – | – | – | 0.34 nM | – | – | > 10 mg/kg | – | – | – | 4 nM | – | – | –
